This is a sample that favours compounds with a hit; in the whole collection about 3.6% have one here.
Wnt act = Wnt/beta-catenin pathway activation; AID 743398; Wnt/beta-catenin reporter cell assay, activator, plate reader; activation, % at 9.35 µM; 300,000 tested, 1.2% active; in the data active = activation above about 30%, passing the limit was not always enough
HSF-1 act = increases HSF-1 driven luciferase reporter signal. NIH3T3-HGL HSF-1 luciferase reporter, MG132, 8 h; 100% = twice DMSO control signal. activation, % at 9 µM. 300,000 tested, 1.7% active. AID 504408;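 active = mean replicate activation of at least 50% with a set share of replicates each reaching 50%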
MITF TRPM1 HTS = activators of MITF-driven TRPM1 promoter activity in SK-MEL-5 cells; SK-MEL-5 TRPM1-promoter luciferase, 24 h; % of positive control, neutral wells = 0; activation, % at 12.5 µM; 300,000 tested, 0.75% active;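 active = mean activation of at least 80% with every replicate also reaching 80%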
SR-BI HDL uptake = blocks mouse SR-BI lipid uptake from DiI-HDL | Q61009 | ldlA[mSR-BI] CHO cells, DiI-HDL uptake fluorescence, 3 h | inhibition, % at 12.5 µM | 320,000 tested, 0.96% active | AID 488896;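 active = mean replicate inhibition of at least 70% and a set share of replicates each scoring 70 or more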
Target sequence (Q61009 whole entry, looked up): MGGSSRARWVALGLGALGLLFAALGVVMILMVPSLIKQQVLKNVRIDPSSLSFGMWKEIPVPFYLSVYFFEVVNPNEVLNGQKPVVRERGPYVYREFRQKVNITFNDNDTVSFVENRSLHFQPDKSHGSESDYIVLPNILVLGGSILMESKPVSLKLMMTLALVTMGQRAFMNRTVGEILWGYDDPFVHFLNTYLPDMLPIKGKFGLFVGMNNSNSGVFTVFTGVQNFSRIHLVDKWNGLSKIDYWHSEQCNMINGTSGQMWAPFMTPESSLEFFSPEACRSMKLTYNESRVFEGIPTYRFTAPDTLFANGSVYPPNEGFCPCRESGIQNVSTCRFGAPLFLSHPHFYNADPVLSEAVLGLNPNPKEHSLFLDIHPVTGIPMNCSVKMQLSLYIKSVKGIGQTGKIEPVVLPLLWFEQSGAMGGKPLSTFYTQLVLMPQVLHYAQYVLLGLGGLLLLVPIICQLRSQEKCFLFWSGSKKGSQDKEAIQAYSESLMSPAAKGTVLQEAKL
SR-BI DiI-HDL act = SR-BI HDL lipid transfer activation; CHO ldlA[mSR-BI] cells, DiI-HDL uptake fluorescence, 3 h; 100 = double the neutral-control signal; activation, % at 12.5 µM; 320,000 tested, 0.096% active;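 active = mean replicate activation of at least 60% and every replicate at or above 60%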
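Test system: SR-BI-overexpressing, LDLR-lacking CHO cells; Medium: Ham's F12 with 0.5% BSA, HEPES 25 mM, pH 7.4; Schedule: 3 h, 37 °C; Technique: bottom-read fluorescence, 550/595 nm.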
Large screens that a line does not name were inactive.

COc1cccc(Nc2nc(-c3sc(NC(=O)CC(C)C)nc3C)cs2)c1	SR-BI HDL uptake 86
C=CCN(CC=C)c1cnn(-c2nc3ccccc3[nH]2)c(=O)c1Cl	HSF-1 act inconclusive
Cc1ccc(S(=O)(=O)NC(=O)C2(C)CCN2C(=O)CC2CCCC2)cc1 (stereo not given)	none (no result: HSF-1 act, MITF TRPM1 HTS, SR-BI HDL uptake, SR-BI DiI-HDL act)
COc1ccc(C(=O)N/N=C(\c2ccccc2)c2ccccn2)cc1	HSF-1 act 100 (no result: Wnt act)
COC(=O)C1=C(C)Nc2nc3ccccc3n2C1c1cc(OC)c(OC)c(OC)c1 (stereo not given)	Wnt act 44 (no result: MITF TRPM1 HTS, SR-BI HDL uptake, SR-BI DiI-HDL act)
COc1ccc(-c2coc3c(C(=O)NCc4cccs4)cccc23)c(C)c1	none (no result: HSF-1 act, MITF TRPM1 HTS, SR-BI HDL uptake, SR-BI DiI-HDL act)
CCOc1ccc(-c2csc(NC(=O)c3cccc(N4C(=O)CCC4=O)c3)n2)cc1	SR-BI HDL uptake 90.4
COc1ccc(NC(=S)c2ccc(N(C)C)cc2)cc1	HSF-1 act inconclusive (no result: Wnt act)
CC[N+](C)(CC)CCC/C(=N/O)C(O)(c1ccccc1)c1ccccc1	Wnt act 33 (no result: MITF TRPM1 HTS, SR-BI HDL uptake, SR-BI DiI-HDL act)
CCOc1ccc(NC(=O)CN(C)C(=O)c2ccccc2OCCOc2ccccc2)cc1OCC	SR-BI HDL uptake 82 (no result: HSF-1 act)
O=C(c1cc(-c2ccccc2)on1)N1CCCCCC1	Wnt act 37.1, HSF-1 act inconclusive, MITF TRPM1 HTS 140.7 (no result: SR-BI HDL uptake, SR-BI DiI-HDL act)
CCSc1nnc(NC(=O)c2cc3c(s2)CCCC3)s1	MITF TRPM1 HTS 105.4 (no result: Wnt act)
O=C(Nc1nc(-c2ccccc2)cs1)c1ccc(N2CCOCC2)c([N+](=O)[O-])c1	SR-BI HDL uptake 79 (no result: Wnt act)
O=C(NCCc1ccccc1)C1COc2ccccc2O1 (stereo not given)	none (no result: MITF TRPM1 HTS)
Cn1c(/C=C/c2ccccc2)nc2ccccc2c1=O	none
Cc1ccc(C)c(N2CCN(C(=S)Nc3ccc4nc(N5CCN(C)CC5)cc(C)c4c3)CC2)c1	none
COc1ccc(CNc2ccc(C(=O)O)cc2)cc1	none (no result: Wnt act, MITF TRPM1 HTS, SR-BI HDL uptake, SR-BI DiI-HDL act)
CCOC(=O)c1ccc(N/C=C/C(=O)c2ccccc2)cc1	Wnt act 74.5
COc1ccc(S(=O)(=O)N2CCOCC2)cc1NC(=O)c1cc2c(s1)CCCC2	none (no result: Wnt act)
CCOC(=O)N1CCN(CC(=O)Nc2nccs2)CC1	none (no result: HSF-1 act, MITF TRPM1 HTS, SR-BI HDL uptake, SR-BI DiI-HDL act)
CC12CCC(C(=O)Nc3nc4ccc(Br)cc4s3)(OC1=O)C2(C)C (stereo not given)	Wnt act 53
O=C(NCc1ccco1)/C(=C/c1cccc(C(F)(F)F)c1)c1nc2ccccc2[nH]1	none
Cc1ccc(-c2cc(C(=O)N/N=C/c3c(C)nn(-c4ccccc4)c3C)[nH]n2)cc1	SR-BI HDL uptake 77.8
Cc1ccccc1C(=O)Nc1ccc(Br)cn1	MITF TRPM1 HTS 96.1 (no result: Wnt act)
CC(=O)Nc1cccc(C(=O)OCC(=O)c2ccccc2Cl)c1	Wnt act 47, HSF-1 act 85
COC(=O)[C@@]12C[C@@H](CC(=O)N3CCCCC3)C(=O)N(Cc3ccccc3)C1=CCC(C)(C)C2	none (no result: HSF-1 act, MITF TRPM1 HTS, SR-BI HDL uptake, SR-BI DiI-HDL act)
Cc1ccc(C(=O)N/C(=C\c2ccc(-c3ccccc3[N+](=O)[O-])o2)C(=O)NCCCN2CCOCC2)cc1	HSF-1 act 58
COC(=O)c1cc2c(c3c4ccccc4n(S(=O)(=O)c4ccccc4)c13)C(=O)N(Cc1ccco1)C2	none (no result: HSF-1 act, MITF TRPM1 HTS, SR-BI HDL uptake, SR-BI DiI-HDL act)
CC(=O)Oc1ccc(-c2csc(Nc3cccc(C)n3)n2)cc1	HSF-1 act 65 (no result: MITF TRPM1 HTS)
O=C(c1cc(-c2cccc(O)c2)on1)N1CCCCC1	Wnt act 40.3
CCN(CC)C(=O)c1cccc(NC(=O)c2cc(-c3ccccn3)nc3ccccc23)c1	SR-BI HDL uptake 75 (no result: HSF-1 act)
CCOC(=O)N1N=C(c2ccc(C)cc2)CC1(O)C(F)(F)F (stereo not given)	none
COc1ccc(/C=C2\SC(=O)N(CCC(=O)Nc3ccccc3)C2=O)cc1OC	none (no result: Wnt act)
COc1ccc(-c2csc(Nc3cccc(C)n3)n2)cc1	none (no result: MITF TRPM1 HTS)
CC1=C(C(=O)N(C(C)C)C(C)C)CC(CC(=O)NC2CCCC2)C(=O)N1Cc1ccc(C(C)(C)C)cc1 (stereo not given)	none (no result: HSF-1 act, MITF TRPM1 HTS, SR-BI HDL uptake, SR-BI DiI-HDL act)
CCCN1CCCCC(NC(=O)COCc2ccccc2)C1=O (stereo not given)	none (no result: HSF-1 act, MITF TRPM1 HTS, SR-BI HDL uptake, SR-BI DiI-HDL act)
CN(C)/N=C/C=C1\CCC/C(=C/c2cccs2)C1=O	Wnt act 52, HSF-1 act 76 (no result: SR-BI HDL uptake, SR-BI DiI-HDL act)
C=CCCC(=O)N1C[C@H]2CON(C)[C@H]2C[C@H]1c1ccc(-n2ccnc2)cc1	none (no result: HSF-1 act, MITF TRPM1 HTS, SR-BI HDL uptake, SR-BI DiI-HDL act)
Cc1ccc(OCc2cc(C(=O)N(C)CC3CCOCC3)no2)cc1C	MITF TRPM1 HTS 96 (no result: SR-BI DiI-HDL act)
O=C1N=C(N2CCCCC2)SC1=C1CCCC1	none
Cc1csc(SCC(=O)Nc2ccc3c(c2)OCCO3)n1	none

Compound activity from PubChem BioAssay.
